The source made the active and inactive calls. The rule behind the calls is not given here.
Columns and labels:
Plenodomus lingam [1] = assay: Antifungal activity against Leptosphaeria maculans isolate BJ-125/UAMH-9410 assessed as mycelial growth inhibition at 0.1 mM incubated under constant light for 5 days by mycelial radial growth bioassay; type: functional; details: for inhibition of growth at 100 µM: isolate BJ-125/UAMH-9410, 120 h, read-out: GI
In short: (§1)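 Mycelial radial growth assay. L. maculans (BJ125 or UAMH-9410) was grown on V8 agar. A 4 mm plug cut from 7-day-old V8 plates was placed upside down at the centre of PDA wells (33 mm) containing compound dissolved in CH3CN. Controls held 1% CH3CN in PDA. Plates were incubated under constant light for 5 days. Mycelial diameter was measured, and % inhibition = 100 − [(amended/control diameter) × 100]. Triplicate, at least twice; mean ± SD.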

Plenodomus lingam [2] = assay: Antifungal activity against Leptosphaeria maculans isolate BJ-125/UAMH-9410 assessed as mycelial growth inhibition at 0.2 mM incubated under constant light for 5 days by mycelial radial growth bioassay; type: functional; details: isolate BJ-125/UAMH-9410, 120 h, read-out: GI; in short: as §1
Plenodomus lingam [3] = assay: Antifungal activity against Leptosphaeria maculans isolate BJ-125/UAMH-9410 assessed as mycelial growth inhibition at 0.5 mM incubated under constant light for 5 days by mycelial radial growth bioassay; type: functional; details: isolate BJ-125/UAMH-9410, 120 h, read-out: GI; in short: as §1
[4] = Drug metabolism in Leptosphaeria maculans isolate BJ-125 assessed as drug recovery at 0.10 mM after 24 hr by HPLC analysis; type: ADME, organism-based; details: plenodomus lingam, Leptosphaeria maculans isolate BJ-125 (fungus); read-out: Drug recovery
In short: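 Minimal medium (50 mL) was inoculated with isolate BJ-125 spores (106/mL) and shaken at 120 rpm, 23 °C, under constant light. After 2 days, compound in CH3CN was added (final 0.10 mM), also to noninoculated medium as a stability control. Broth samples taken up to 72 h were extracted with EtOAc and quantified by HPLC-DAD against calibration curves; basified broth was extracted with CHCl3/MeOH for amines. At least three independent experiments ± SD.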

| SMILES | growth inhibition (GI) (Plenodomus lingam [1]) | inhibition of growth at 200 µM (Plenodomus lingam [2]) [%] | inhibition of growth at 500 µM (Plenodomus lingam [3]) [%] | inhibition of growth at 100 µM (Plenodomus lingam [1]) [%] | remaining at 24 h, 100 µM [4] [%] |
| --- | --- | --- | --- | --- | --- |
| COn1c(CN)cc2ccccc21 | inactive | 8 | 19 |  |  |
| COn1c(CNC(C)=O)cc2ccccc21 |  | 11 | 15 | 4 |  |
| CC(=O)NCc1ccc(-c2ccccc2)cc1 |  | 17 | 30 | 9 |  |
| NCCCc1c[nH]c2ccccc12 | inactive | 14 | 27 |  |  |
| CC(=O)NCCCc1c[nH]c2ccccc12 |  | 13 | 24 | 10 |  |
| OCCCc1c[nH]c2ccccc12 |  | 14 | 18 | 7 |  |
| CSC(=S)NCc1ccc(-c2ccccc2)cc1 |  | 32 | 46 | 14 | < 5 |
| CSC(=S)OCCCc1c[nH]c2ccccc12 |  | 18 | 31 | 5 |  |
| CC(=O)NCc1cc2ccccc2[nH]1 |  | 18 | 33 | 7 |  |
| CS/C(S)=N/CCCc1c[nH]c2ccccc12 |  | 46 | 67 | 21 | 37 |
| COn1c(CNC(=S)SC)cc2ccccc21 [1-METHOXYISOBRASSININ] |  | 15 | 34 | 7 | 47 |
| NCc1cc2ccccc2[nH]1 [2-INDOLYLMETHANAMINE] | inactive | 19 | 33 |  |  |
| c1ccc2[nH]cnc2c1 [BENZIMIDAZOLE] |  | 20 | 35 | 11 |  |
| CSC(=S)NCc1c[nH]c2ccccc12 [BRASSININ] |  | 21 | 55 | 10 | < 5 |
| CSC(=S)NCc1cc2ccccc2[nH]1 [ISOBRASSININ] |  | 22 | 43 | 13 | < 5 |
| CSC(=S)NCCc1c[nH]c2ccccc12 [METHYL TRYPTAMINEDITHIOCARBAMATE] |  | 71 | 100 | 43 | 55 |
| CSC(=S)OCCc1c[nH]c2ccccc12 [METHYL TRYPTOPHOLDITHIOCARBAMATE] |  | 15 | 32 | 7 | 15 |
| CC(=O)NCCc1c[nH]c2ccccc12 [NB-ACETYLTRYPTAMINE] | inactive | 7 | 15 |  |  |
| NCCc1c[nH]c2ccccc12 [TRYPTAMINE] |  | 15 | 28 | 12 |  |
| OCCc1c[nH]c2ccccc12 [TRYPTOPHOL] | inactive | 16 | 29 |  |  |
